SUMO1-SIM PPI: SUMO1-SIM interaction modulation. SUMO1 binding to a labelled peptide, TR-FRET, 1 h. inhibition, % at 20 µM. actives 0.33% (n = 360,000); in the data active = inhibition above about 37%
DNMT1 block: DNMT1 (human) enzyme inhibition; P26358; DNMT1 molecular beacon, Hinp1I cleavage, fluorescence; inhibition (reported as % activation of signal), % at 10 µM; actives 0.83% (n = 360,000); in the data active = inhibition above about 50%
Target sequence (P26358 504-1616 limits assumed): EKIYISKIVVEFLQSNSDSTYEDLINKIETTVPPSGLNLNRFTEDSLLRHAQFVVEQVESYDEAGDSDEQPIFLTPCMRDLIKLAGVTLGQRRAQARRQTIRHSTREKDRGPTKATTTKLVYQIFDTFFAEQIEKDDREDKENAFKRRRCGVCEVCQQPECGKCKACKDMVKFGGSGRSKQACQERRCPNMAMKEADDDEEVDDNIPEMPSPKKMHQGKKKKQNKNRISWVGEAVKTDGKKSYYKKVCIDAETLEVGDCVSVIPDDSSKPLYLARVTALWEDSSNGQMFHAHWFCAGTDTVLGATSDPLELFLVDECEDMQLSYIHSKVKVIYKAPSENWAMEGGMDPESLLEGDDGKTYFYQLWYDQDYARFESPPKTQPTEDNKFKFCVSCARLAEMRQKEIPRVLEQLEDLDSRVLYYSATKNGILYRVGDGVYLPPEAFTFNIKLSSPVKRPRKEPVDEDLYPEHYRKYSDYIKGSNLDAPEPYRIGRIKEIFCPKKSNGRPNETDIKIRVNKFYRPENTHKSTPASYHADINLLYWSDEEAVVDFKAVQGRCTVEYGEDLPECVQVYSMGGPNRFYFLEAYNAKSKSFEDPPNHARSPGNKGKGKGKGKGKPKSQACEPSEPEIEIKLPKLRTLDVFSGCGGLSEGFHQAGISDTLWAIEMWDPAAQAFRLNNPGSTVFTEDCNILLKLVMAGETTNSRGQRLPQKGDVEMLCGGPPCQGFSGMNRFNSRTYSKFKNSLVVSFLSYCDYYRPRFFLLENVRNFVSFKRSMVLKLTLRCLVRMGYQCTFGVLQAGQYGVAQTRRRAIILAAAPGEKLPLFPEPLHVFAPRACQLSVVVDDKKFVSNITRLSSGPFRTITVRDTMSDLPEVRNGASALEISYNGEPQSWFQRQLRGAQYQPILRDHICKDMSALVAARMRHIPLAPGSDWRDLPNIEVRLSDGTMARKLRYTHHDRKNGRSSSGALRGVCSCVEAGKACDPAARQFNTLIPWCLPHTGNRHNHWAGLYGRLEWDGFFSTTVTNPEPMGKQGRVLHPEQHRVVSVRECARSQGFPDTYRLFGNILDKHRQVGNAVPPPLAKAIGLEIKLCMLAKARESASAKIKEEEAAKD
Scp-1 inhibitor: Scp-1 (human) phosphatase inhibition; Recombinant Scp1, phosphopeptide, malachite green phosphate absorbance; Q9GZU7; actives 0.88% (n = 340,000); inhibition, % at 20 µM;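 active = inhibition above about 50% at 20 µM, limit read from the data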;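 note: plate controls were DMSO wells with enzyme for no effect and wells lacking enzyme for full effect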
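Material: truncated SCP-1 phosphatase (76-261aa) / Buffer or medium: 50 mM Tris acetate pH 5.5, 0.005% Tween-20, 10 mM MgCl2 / Compound dosing: one concentration, 20 µM, with 1.0% DMSO / Incubation: 45 min room-temperature reaction, 5 min colour, 30 min stabiliser / Detection: colorimetric free-phosphate detection, absorbance 630 nm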
STEP inh: blocks human striatal-enriched tyrosine phosphatase; recombinant STEP, OMFP fluorogenic substrate, fluorescence; inhibition, % at 20 µM; actives 0.25% (n = 360,000);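 active = inhibition at 20 µM, scaled per plate between control wells, above about 37%, limit read from the data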;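 note: 0% = DMSO with enzyme and substrate and 100% = substrate only without enzyme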
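Material: STEP (striatal-enriched tyrosine phosphatase) enzyme, cell-free | Medium: 50 mM Bis-Tris pH 6.0 with 2.5 mM DTT and 0.005% Tween 20 | Read-out: Percent inhibition scaled to no-enzyme and uninhibited-enzyme controls, plate-pattern corrected | Signal: Fluorescence read at 480 nm ex / 540 nm em | Times: 20 min reaction, room temperature, in the dark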
LMPTP inh: LMPTP (human) inhibition | P24666 | recombinant LMPTP-A, OMFP fluorogenic substrate, fluorescence intensity | inhibition, % at 20 µM | actives 0.22% (n = 360,000);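 active = compounds that cut the enzyme signal by at least half of the control window in the single-dose screen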;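 note: plate controls were DMSO wells with enzyme plus substrate for no effect and substrate without enzyme for full effect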
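Test system: LMPTP-A phosphatase enzyme. Amount: LMPTP-A at 0.625 nM final in the reaction. Reagent: OMFP substrate, 400 µM final. Times: 50 min at room temperature. Signal: endpoint fluorescence intensity from OMFP dephosphorylation. Read-out basis: % inhibition. Benchmarks: no-enzyme and uninhibited controls.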
SUMO HTRF inh: SUMOylation inhibition; inhibition, % at 35 µM; P63279; HTRF SUMOylation assay, SAE1/SAE2 + UBC9, in vitro; actives 0.36% (n = 290,000); in the data active = inhibition above about 50%, passing the limit was not always enough
Scp-1 conf: confirmation of human Scp-1 phosphatase inhibitors; inhibition, % at 20 µM; recombinant SCP-1 catalytic domain, phosphate release, malachite green absorbance; shares compounds with Scp-1 inhibitor; actives 61% (n = 2,500); AID 540281;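 note: plate controls were DMSO with enzyme for no effect and buffer wells lacking enzyme for full effect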
Scp-1 MG ctr: colorimetric interference in Scp-1 counter-screen | shares compounds with Scp-1 inhibitor | 2,500 tested, under 10 active | apparent inhibition (interference), % at 20 µM | AID 540313 | Colorimetric interference counterscreen, malachite green absorbance 630 nm;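 note: compounds added after enzyme reaction finished so only phosphate colour detection is probed; plate controls were DMSO wells with completed Scp-1 reaction for no effect and substrate wells lacking enzyme for full effect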
Scp1 DSF: validation of human Scp-1 inhibitors by thermal shift binding; shares compounds with Scp-1 inhibitor; Recombinant SCP1, Sypro Orange thermal shift Tm; thermal shift relative to vanadate control, % at 40 µM; actives 25% (n = 1,500);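 active = substances whose mean melting-temperature shift, as a percentage of the reference inhibitor's shift, reaches about 5.3%, limit read from the data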;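 note: 0% = Tm of DMSO wells and 100% = Tm with sodium orthovanadate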
Numbers without * were called inactive. Hits are enriched below; roughly 1.9% of the tested compounds scored in any of these assays.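 Rule for the calls, unless noted: active = inhibition of at least 30% at 20 µM; inactive = the rest.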

For COc1cc(/C=N\NC(=O)c2ccc(-c3ccccc3)cc2)ccc1OCC(N)=O the results were SUMO1-SIM PPI 0, DNMT1 block 16, Scp-1 inhibitor 5, STEP inh 36, LMPTP inh 1 and SUMO HTRF inh 9.
Screening CCOC(=O)CN1C(=O)N[C@@H](c2cccs2)C(C(=O)OC)=C1C returned SUMO1-SIM PPI 1, DNMT1 block 3, Scp-1 inhibitor 58*, STEP inh 3, LMPTP inh -1, Scp-1 conf -6 and Scp-1 MG ctr -9.
Cc1ccnc(NS(=O)(=O)c2ccc(N3C(=O)c4c(Cl)c(Cl)c(Cl)c(Cl)c4C3=O)cc2)n1 was read as SUMO1-SIM PPI 29, DNMT1 block 12, Scp-1 inhibitor 67*, STEP inh 17, LMPTP inh 0, SUMO HTRF inh 11, Scp-1 conf 27 and Scp-1 MG ctr -14.
`COc1ccc2c(c1)c(=O)oc1c(C)c(OCc3cc(C(=O)O)oc3C)ccc12` gave SUMO1-SIM PPI 26, DNMT1 block 20, Scp-1 inhibitor 93*, STEP inh 6, LMPTP inh 4, SUMO HTRF inh 70*, Scp-1 conf 94*, Scp-1 MG ctr 1 and Scp1 DSF 3.
CC(C)C[C@H]1COc2cc(N3CC[C@H](O)C3)ccc2S(=O)(=O)N1 was read as SUMO1-SIM PPI -2 and LMPTP inh -2.
For COC(=O)c1cccc(NC(=S)Nc2cccc(Cl)c2C)c1 the results were SUMO1-SIM PPI 3, DNMT1 block -9, Scp-1 inhibitor 3, STEP inh -3, LMPTP inh 2 and SUMO HTRF inh -21.
Screening COC(=O)c1ccc(NC(=O)CCS(=O)(=O)c2ccc3c(c2)NC(=O)C(C)S3)cc1 (stereo not drawn) returned SUMO1-SIM PPI 6, DNMT1 block -1, Scp-1 inhibitor 1, STEP inh 0, LMPTP inh 1 and SUMO HTRF inh 13.
Screening O=S1(=O)CC(N2CCN(CCO)CC2)CN1Cc1cn(Cc2ccc(F)cc2)nn1 (stereo not drawn) returned SUMO1-SIM PPI 0 and LMPTP inh -5.
Screening O=C(CSc1nc(O)cc(=O)[nH]1)C1CC1 returned SUMO1-SIM PPI 1, DNMT1 block 2, Scp-1 inhibitor 53*, STEP inh -5, LMPTP inh -1, SUMO HTRF inh 26, Scp-1 conf -12 and Scp-1 MG ctr -17.
Screening CCc1ccc(Nc2ccc3nonc3c2[N+](=O)[O-])cc1 returned SUMO1-SIM PPI -20, DNMT1 block 1, Scp-1 inhibitor -4, STEP inh -1 and LMPTP inh -1.
CCSc1nc2c([nH]1)c(=O)n(C)c(=S)n2C was read as SUMO1-SIM PPI 13, DNMT1 block 0, Scp-1 inhibitor 61*, STEP inh 6, LMPTP inh 44, Scp-1 conf 75*, Scp-1 MG ctr -21 and Scp1 DSF 4.
For Cn1cc(Cl)c(C(=O)Nc2cccc(Cl)c2Cl)n1 the results were SUMO1-SIM PPI 3, DNMT1 block 21, Scp-1 inhibitor 72*, STEP inh -1, LMPTP inh 16, SUMO HTRF inh 13, Scp-1 conf 76*, Scp-1 MG ctr -14 and Scp1 DSF -1.
For COc1cc(/C=C2/C(=O)NN(c3ccc(C)c(Cl)c3)C2=O)cc([N+](=O)[O-])c1O the results were SUMO1-SIM PPI -1, DNMT1 block 39, Scp-1 inhibitor 61*, STEP inh 86*, LMPTP inh 2, SUMO HTRF inh -10, Scp-1 conf 74*, Scp-1 MG ctr -15 and Scp1 DSF 569*.
Cc1ccc(-n2c(=O)c3cc4c(=O)n(-c5ccc(C)c(C)c5)c(=O)c4c(C(=O)c4ccc(C(=O)O)cc4)c3c2=O)cc1C was read as SUMO1-SIM PPI 90*, DNMT1 block 34, Scp-1 inhibitor 91*, STEP inh 97*, LMPTP inh 83*, SUMO HTRF inh 10, Scp-1 conf 75*, Scp-1 MG ctr -11 and Scp1 DSF 10*.
For COc1ccc(S(=O)(=O)CCC(=O)Nc2c(C)n(C)n(-c3ccccc3)c2=O)cc1 the results were SUMO1-SIM PPI 2, DNMT1 block 3, Scp-1 inhibitor 55*, STEP inh -1, LMPTP inh -1, SUMO HTRF inh 20, Scp-1 conf -15 and Scp-1 MG ctr -17.
For CCOC(=O)c1sc2nc3c(SCCC#N)cc(C(=O)c4cc(F)ccc4O)cn3c(=O)c2c1C the results were SUMO1-SIM PPI 9, DNMT1 block -5, Scp-1 inhibitor -27, STEP inh 4, LMPTP inh 0 and SUMO HTRF inh 29.
For O=C(Nc1ccc2c(c1)OCO2)c1cnn2c(C(F)(F)F)cc(-c3ccco3)nc12 the results were SUMO1-SIM PPI -4, DNMT1 block -1, Scp-1 inhibitor -3, STEP inh 6, LMPTP inh 2 and SUMO HTRF inh -9.
Screening C[C@@H]1CN([C@H](C)CO)C(=O)CCCn2nncc2CO[C@H]1CN(C)Cc1ccccc1 returned SUMO1-SIM PPI 3, DNMT1 block 1, STEP inh -2 and LMPTP inh -3.
`Cc1cc(C)c2c(N)c(C(=O)c3ccc(Cl)c(Cl)c3)sc2n1` gave SUMO1-SIM PPI -5, DNMT1 block 0, Scp-1 inhibitor 80*, STEP inh 19, LMPTP inh 62*, SUMO HTRF inh 5, Scp-1 conf 10 and Scp-1 MG ctr -8.
For Cc1ccc(C)c2[nH]c(=O)c(CN(Cc3cccs3)C(=S)NCc3ccco3)cc12 the results were SUMO1-SIM PPI -1, DNMT1 block -4, Scp-1 inhibitor -4, STEP inh -2, LMPTP inh 0 and SUMO HTRF inh 8.
O=C(Nc1ccc(S(=O)(=O)NC2=NCCCCC2)cc1)C1COc2ccccc2O1 (stereo not drawn) was read as SUMO1-SIM PPI -3, DNMT1 block 3, Scp-1 inhibitor 0, STEP inh 1, LMPTP inh 0 and SUMO HTRF inh 12.
`Cc1ccc(S(=O)(=O)N(CC(=O)Nc2ccc(C(N)=O)cc2)C(=O)N2CCN(C)CC2)cc1` gave SUMO1-SIM PPI -1, DNMT1 block -2, Scp-1 inhibitor -5, STEP inh -1 and LMPTP inh -1.
